Published values of several laboratories.
Lines come from different studies, so protocols differ.
Observed: cell growth or viability

Structure (SMILES)	cell line	technique	time	IC50
COc1cccc2c1C(=O)c1c(O)c3c(c(O)c1C2=O)C[C@@](O)(C(=O)CO)C[C@@H]3O[C@H]1C[C@H](N)[C@H](O)[C@H](C)O1	SW480	MTT	48 h	0.09 µM
Cc1c(C)c2c(c(C)c1O)CCC(C)(COc1ccc(CC3SC(=O)NC3=O)cc1)O2 (stereo not shown)	THLE-2	MTT	–	16.3 µM
Nc1ccccc1NC(=O)c1ccc(Cn2cnc3c(Nc4ccc(Cl)cc4)ncnc32)cc1	MM1.S	MTT	72 h	1.13 µM
NNc1nc2ccc(Br)cc2c(=O)n1-c1ccc(F)cc1	SW480	MTT	48 h	14.7 µM
C=C1CC[C@@H]2[C@](C)(CO)[C@H](O)CC[C@@]2(C)[C@@H]1C/C=C1/C(=O)OC[C@H]1O	SW480	MTT	48 h	4.48 µM
CCCN1CC(Oc2ccc([C@@H]3c4[nH]c5ccccc5c4C[C@@H](C)N3CC(C)(C)F)cc2)C1	CAMA-1	–	–	0.126 µM
COc1c(Cl)cccc1Nc1c(-c2ccncc2OC[C@@H]2COCCO2)[nH]c2c1C(=O)NCC2	NCI-N87	ATP luminescence	–	0.0127 µM
NNc1nc2ccc(Br)cc2c(=O)n1-c1ccccc1	SW480	MTT	48 h	136 µM
O=P1(c2ccccc2)CCCCC1	SW480	MTT	72 h	> 100 µM
Cc1cc(Nc2ncnc3ccc(NC4=NC(C)(C)CO4)cc23)ccc1Oc1ccn2ncnc2c1	NCI-N87	ATP luminescence	–	0.0898 µM
Nc1ccccc1NC(=O)c1ccc(Cn2cnc3c(Nc4ccc(Br)cc4F)ncnc32)cc1	MM1.S	MTT	72 h	1.47 µM
NNc1nc2ccc(Br)cc2c(=O)n1-c1ccc(Cl)cc1	SW480	MTT	48 h	10.9 µM
Cc1nc(Nc2ncc(C(=O)Nc3c(C)cccc3Cl)s2)cc(N2CC[C@H](O)C2)n1	Toledo	ATP luminescence	72 h	> 10 µM
O=C(NO)c1ccc(Cn2cnc3c(Nc4ccc(Cl)cc4)ncnc32)cc1	MM1.S	MTT	72 h	2.64 µM
C#Cc1cccc(Nc2ncnc3cc(OCCOC)c(OCCOC)cc23)c1	SW480	MTT	48 h	11.2 µM
O=P1(C2CCCCC2)CCCCC1	SW480	MTT	72 h	5.1 µM
Cc1ccc(NNc2nc3ccc(Br)cc3c(=O)n2-c2ccccc2)cc1	SW480	MTT	48 h	85.4 µM
Cc1cc2c(C(=O)O)cccc2n1-c1nc2c(c(NCc3ccccc3)n1)CCCN2	MM1.S	–	72 h	0.9 µM
O=C(NO)Nc1nc2c(Cl)cc(Cl)cc2c(=O)n1-c1ccccc1	SW480	MTT	48 h	> 200 µM
COc1cccc2c1C(=O)c1c(O)c3c(c(O)c1C2=O)C[C@@](O)(C(=O)CO)C[C@@H]3O[C@H]1C[C@H](N)[C@H](O)[C@H](C)O1	HGC-27	–	96 h	0.166 µM
O=C(NO)c1ccc(Cn2cnc3c(Nc4cccc([N+](=O)[O-])c4)ncnc32)cc1	MM1.S	MTT	72 h	1.56 µM
CN(C)C(=O)Nc1nc2c(Cl)cc(Cl)cc2c(=O)n1-c1ccccc1	SW480	MTT	48 h	> 200 µM
